The results in this text go back to ChEMBL document CHEMBL5126672, “Discovery of κ Opioid Receptor (KOR)-Selective d-Tetrapeptides with Improved In Vivo Antinociceptive Effect after Peripheral Administration” (ACS Med Chem Lett, 2022).

Series [1] deals with Mus musculus. In words: Antinociceptive activity in formalin-induced CD-1 mouse model of nociception assessed as reduction in total time spent in paw licking during early phase at 100 nmol, sc pretreated for 15 mins followed by formalin challenge measured up to 10 mins by formalin test. Type of series: functional, organism-based. Particulars: time 25.0 min. The method in brief: (§1)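 Subcutaneous injection into the mouse paw at 100 nmol/mouse, given 15 min before formalin challenge. Nociceptive behaviour was scored in the early and late phases against vehicle and U50,488H groups. Analysis used one-way ANOVA with Tukey's multiple comparisons test.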

Series [2] has as its target T1, Kappa-type opioid receptor (Cavia porcellus, UniProt P41144). Description: Displacement of [3H]-HS665 from KOR in guinea pig brain membranes. Type of series: cell membranes, Membrane. (In general: Displacement assays read how much labelled ligand stays bound in the presence of the test substance.)
In series [3] the test system is Mus musculus. In words: Antinociceptive activity in CD-1 mouse assessed as maximum possible effect at 10 nmol, icv measured after 15 to 120 mins by tail-flick test. Type of series: functional, organism-based. Conditions: time 15-120 min. The method in brief:
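Tail flick test in mice after intracerebroventricular injection of 10 nmol/mouse, with vehicle-treated and U50,488H control groups. Antinociception was expressed as maximum possible effect. N = 7 per group.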
Background: Hot-plate and tail-flick tests time the reaction to a heat stimulus.

Series [4] deals with Mus musculus. Description: Antinociceptive activity in formalin-induced CD-1 mouse model of nociception assessed as reduction in total time spent in paw licking during late phase at 100 nmol, sc pretreated for 15 mins followed by formalin challenge measured after 10 to 40 mins by formalin test. Type of series: functional, organism-based. Conditions: time 15-55 min. In outline: as §1

Series [5] concerns the target T1, Kappa-type opioid receptor. Description: (§2) Agonist activity at KOR in guinea pig brain membranes assessed as stimulation of [35S]GTPgammaS binding measured after 1 hr by liquid scintillation counting analysis. Type of series: functional, cell membranes, Membrane. A general note: GTPγS resists hydrolysis and so accumulates on activated G proteins.
The target in series [6] is Kappa-type opioid receptor (Cavia porcellus) (UniProt P41144). The series is described as §2. In kind it is functional, cell membranes. Particulars: Membrane, filed as agonist, DDE = dose-dependent effect.
Series [7] can be described thus: AUC (infinity) in C57/BL6 mouse plasma at 13.9 mg/kg, iv administered via bolus by LC-MS/MS analysis. Type of series: ADME, organism-based. Further details: time infinity, dose 13.9 mg/kg, route iv. The method in brief: (§3)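 Single intravenous bolus given to mice. Plasma concentrations were measured, and noncompartmental analysis gave Cmax, Tmax, t1/2 and AUC extrapolated to infinity. The calibration range was 10–1000 nM, with correlation coefficient >0.99 and the curve fit with 1/x2 weighting.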

Series [8] is described as follows: Drug uptake in C57/BL6 mouse brain at 13.9 mg/kg, iv administered via bolus by LC-MS/MS analysis. Type of series: ADME, organism-based. Conditions: in vivo, BLD = below limit of detection. The method in brief: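 Single intravenous bolus given to mice. Brain homogenates were analysed for drug exposure against a calibration curve spanning 10–1000 nM, fit with 1/x2 weighting.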

Series [9] can be described thus: Tmax in C57/BL6 mouse plasma at 13.9 mg/kg, iv administered via bolus by LC-MS/MS analysis. Type of series: ADME, organism-based. In outline: as §3
Series [10] is described as follows: Half life in C57/BL6 mouse plasma at 13.9 mg/kg, iv administered via bolus by LC-MS/MS analysis. In kind it is ADME, organism-based. The method in brief: as §3
Series [11] in a line: Cmax in C57/BL6 mouse plasma at 13.9 mg/kg, iv administered via bolus by LC-MS/MS analysis. The arrangement: dose 13.9 mg/kg, route iv. Type of series: ADME, organism-based. The method in brief: as §3
For series [12], the system named is Mus musculus. In words: Antinociceptive activity in CD-1 mouse assessed as maximum possible effect at 20 umol/kg, iv measured after 15 to 120 mins by tail-flick test. Conditions: dose 20.0 µmol/kg, time 15-120 min. In kind it is functional, organism-based. The method in brief:
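Intravenous dosing at 20 μmol/kg in mice, followed by tail flick testing with antinociception expressed as maximum possible effect. Vehicle-treated animals served as controls. N = 8.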

The source made the active and inactive calls. The calls are words filed in the database; no cut-off is given here. Square brackets hold non-standard residues; d marks the D form. Peptide text beside a SMILES is read from it. dNle = CCCC[C@@H](N)C(=O)O

T1 sequence (P41144 whole entry): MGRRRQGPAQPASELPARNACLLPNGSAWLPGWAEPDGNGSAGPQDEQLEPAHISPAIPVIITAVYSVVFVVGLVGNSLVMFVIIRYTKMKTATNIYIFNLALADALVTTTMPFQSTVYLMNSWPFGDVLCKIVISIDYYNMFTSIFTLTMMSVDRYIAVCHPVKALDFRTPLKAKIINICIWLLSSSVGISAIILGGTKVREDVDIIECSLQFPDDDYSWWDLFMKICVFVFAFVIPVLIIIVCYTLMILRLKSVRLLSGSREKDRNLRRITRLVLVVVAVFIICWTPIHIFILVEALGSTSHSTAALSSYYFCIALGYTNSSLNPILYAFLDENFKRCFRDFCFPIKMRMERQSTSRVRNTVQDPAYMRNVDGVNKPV
Kappa-type opioid receptor (Cavia porcellus), sequence (P41144 whole entry): as above

In the case of `CCCC[C@@H](NC(=O)[C@@H](Cc1cccc(F)c1)NC(=O)[C@H](N)Cc1ccccc1)C(=O)N[C@H](CCCNC(=N)N)C(N)=O`, the outcome with Mus musculus [1], in the series on Mus musculus [3] and in the series on Mus musculus [4] was Active. In series [2], this compound displayed a Ki of 3 nM. In addition, the EC50 in series [5] is 1860 nM. Further, the Activity entry in [6] is “Dde”.
Compound `CCCC[C@@H](NC(=O)[C@@H](Cc1ccccc1)NC(=O)[C@H](N)Cc1ccccc1)C(=O)N[C@H](CCCNC(=N)N)C(N)=O` (H-[dF][dF][dNle][dR]-NH2) had an AUC(0-inf) in [7] of 0.0364 µM·h. In [2], this compound showed an inhibitory constant (Ki) of 2.33 nM. Also, in the series on Mus musculus [3], the outcome was Active. The Drug uptake result in series [8] was “Bld”. The time to peak (Tmax) in series [9] is 5 min. In addition, the half-life in [10] came to 12.7 min. Further, the Cmax in [11] amounted to 93 nM. Further, in [5], the EC50 was 26.3 nM.
Turning to `CCCC[C@@H](NC(=O)[C@@H](Cc1ccccc1)NC(=O)[C@H](N)Cc1ccccc1F)C(=O)N[C@H](CCCNC(=N)N)C(N)=O`, the outcome with Mus musculus [1], in the series with Mus musculus [3] and in the series with Mus musculus [4] was Active. This compound displayed a Ki in [2] of 4.35 nM. The EC50 in series [5] is 1350 nM.
On to `CCCC[C@@H](NC(=O)[C@@H](Cc1ccc(F)cc1)NC(=O)[C@H](N)Cc1ccccc1)C(=O)N[C@H](CCCNC(=N)N)C(N)=O`, for which, in [7], the total exposure AUC(0-inf) was 0.0842 µM·h. For the same compound, the outcome with Mus musculus [1], with Mus musculus [3], with Mus musculus [12] and with Mus musculus [4] was Active. Further, the Ki in series [2] was 0.92 nM. Moreover, the Drug uptake result in [8] was “Bld”. In [9], the Tmax was 15 min. Besides, in series [10], the half-life was 20.6 min. This compound showed a Cmax in [11] of 109 nM. The EC50 in [5] was 955 nM.
As to `CCCC[C@@H](NC(=O)[C@@H](Cc1ccccc1)NC(=O)[C@H](N)Cc1ccc(O)cc1)C(=O)N[C@H](CCCNC(=N)N)C(N)=O`, the Ki in series [2] is 1.11 nM. In series [5], the EC50 was 9550 nM. Moreover, the Activity result in [6] is “Dde”.
The matching figures for `CCCC[C@@H](NC(=O)[C@@H](Cc1ccccc1)NC(=O)[C@H](N)Cc1c[nH]c2ccccc12)C(=O)N[C@H](CCCNC(=N)N)C(N)=O`: 3.07 nM, 5.13 nM and “Dde”.
As for `Oc1cccc(CCN(CCc2ccccc2)CC2CCC2)c1`, the Ki in series [2] came to 1.91 nM.
As for `CCCC[C@@H](NC(=O)[C@H]1Cc2ccccc2CN1C(=O)[C@H](N)Cc1ccccc1)C(=O)N[C@H](CCCNC(=N)N)C(N)=O`, the Ki in [2] was found to be 3.63 nM. The EC50 in series [5] was 7.94 nM.
For `CCCC[C@@H](NC(=O)[C@@H](Cc1ccccc1)NC(=O)[C@H](N)Cc1cccc(F)c1)C(=O)N[C@H](CCCNC(=N)N)C(N)=O`, the outcome in the series with Mus musculus [1], in the series on Mus musculus [3], with Mus musculus [12] and in the series on Mus musculus [4] was Active. Besides, the Ki in series [2] was 1.28 nM. In addition, the concentration for a half-maximal effect (EC50) in series [5] is 22.4 nM. The Activity result in series [6] is “Dde”.

As a reminder, the Ki is a dissociation constant, usually derived from enzyme kinetics or from competition with a known ligand. For orientation: EC50 means the concentration giving half of the maximal effect. As a reminder, the AUC(0-inf) is the area under the concentration-time curve extrapolated to infinity. A higher AUC(0-inf) goes with more exposure. Broadly, the Tmax is the time from dosing to the highest level. As a reminder, the half-life is how long it takes for the measured level to halve. Low readings indicate fast loss, high ones slow loss. One may read the Cmax as the maximum level reached in the sampled fluid or tissue.
